# High-throughput results deposited in PubChem BioAssay by Sanford-Burnham Center for Chemical Genomics.
# The list is not random: actives were taken first. Their share in the collection is about 1.5%.
# APJ ag = activates the human apelin receptor APJ; CHO-K1 APJ PathHunter beta-arrestin, luminescence; 0% DMSO wells, 100% apelin; activation, % at 20 µM; 330,000 compounds, 0.11% hits; AID 2520;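 active = activation more than six SD over the plate average, tested at 20 µM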
#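 Material: engineered CHO-K1 APJ arrestin reporter cells; amount: 1000 CHO-K1 reporter cells seeded per well; incubation: compound stimulation 90 min at 25 °C, detection 60 min; signal: luminescent beta-gal fragment complementation, chemiluminescent substrate; read-out basis: APJ agonist activity; controls: DMSO-only wells as negative, 10 nM Apelin-13 as positive control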
# CXCR6 inh = blocks human CXCR6 beta-arrestin recruitment. O00574. CHO-K1 PathHunter CXCR6 beta-arrestin, luminescence. inhibition, % at 20 µM. 360,000 compounds, 0.36% hits. AID 602244; in the data active = inhibition above about 34%, passing the limit was not always enough;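 note: antagonist mode with CXCL16 agonist at 10 nM final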
# EBI2 block = blocks human EBI2 receptor beta-arrestin signaling | inhibition, % at 5 µM | 360,000 compounds, 0.81% hits | EBI2 beta-arrestin recruitment, luminescence, 7a,25-OHC stimulated | AID 651636; in the data active = inhibition above about 38%;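 note: enzyme fragment complementation signal reports receptor beta-arrestin coupling in cells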
# CCR6 antagonist = blocks CCL20-driven beta-arrestin recruitment at human CCR6. CHO-K1 CCR6 PathHunter beta-arrestin, luminescence, CCL20-stimulated. inhibition, % at 20 µM. 340,000 compounds, 0.49% hits. AID 493098;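 active = compounds whose inhibition of the agonist-driven luminescence signal at 20 µM reaches about 50%, limit read from the data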;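 note: cells stimulated with CCL20 at 14 nM final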
# Target sequence (P51684 whole entry, looked up): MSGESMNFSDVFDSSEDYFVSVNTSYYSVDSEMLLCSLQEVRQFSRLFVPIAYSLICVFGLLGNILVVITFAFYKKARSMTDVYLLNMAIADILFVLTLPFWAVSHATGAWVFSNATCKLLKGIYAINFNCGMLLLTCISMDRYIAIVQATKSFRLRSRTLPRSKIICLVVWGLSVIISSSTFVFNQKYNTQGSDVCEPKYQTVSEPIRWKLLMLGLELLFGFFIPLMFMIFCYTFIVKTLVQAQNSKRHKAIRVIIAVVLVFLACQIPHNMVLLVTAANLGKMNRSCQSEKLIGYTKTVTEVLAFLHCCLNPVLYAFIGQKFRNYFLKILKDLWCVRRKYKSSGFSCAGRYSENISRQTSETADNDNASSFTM
# APJ antagonist = antagonists of human APJ apelin receptor | P35414 | CHO-K1 APJ beta-arrestin complementation, luminescence | inhibition, % at 20 µM | 330,000 compounds, 0.32% hits | AID 2521;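 active = inhibition above about 40% at 20 µM, limit read from the data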;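 note: cells challenged with 10 nM apelin-13 agonist together with compound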
# APJ antag conf = APJ receptor antagonism confirmation | inhibition, % at 20 µM | shares compounds with APJ antagonist | 950 compounds, 66% hits | APJ beta-arrestin recruitment, luminescence, antagonist mode; in the data active = inhibition above about 50%
# Hits are given with their value; - = inactive; . = not tested or not shown.
SMILES,APJ ag,CXCR6 inh,EBI2 block,CCR6 antagonist,APJ antagonist,APJ antag conf
CC1=C/C(=C(/c2ccc(O)c(C)c2)c2ccccc2S(=O)(=O)O)C=CC1=O,-,41,-,55,46,59
Cc1ccc(S(=O)(=O)N2CCN(S(=O)(=O)c3cccs3)CC2)cc1,-,-,-,-,-,.
CC(=O)c1ccc(N=Nc2ccc(N)cc2)cc1,-,-,-,-,46,-
CCOc1cc(/C=C2\C(=O)ON=C2c2ccccc2)cc(Br)c1O,-,-,-,-,46,74
CC1CC(C)CN(c2ncc3c(n2)CC(c2ccccc2Cl)CC3=O)C1 (stereo not drawn),-,-,-,-,-,.
CC1=C/C(=C(/c2cc(C)c(O)c(Br)c2)c2ccccc2S(=O)(=O)O)C=C(Br)C1=O,-,43,-,64,46,86
C=CCSC(=S)Nc1c(C)n(C)n(-c2ccccc2)c1=O,-,-,-,-,47,-
COc1cc2ccccc2cc1C(=O)Nc1cccnc1,-,-,-,-,-,.
Cc1ccc2cccc(NS(=O)(=O)c3ccccc3)c2n1,-,.,.,-,63,57
COC(=O)c1ccc(C23CC4(C2)[C@H](CN(Cc2cccnc2)[C@@H]4c2ccccc2)C3c2ccccc2)cc1 (stereo partly drawn),-,-,-,-,-,.
Cc1cccc(OCCN2C(=O)C(=O)c3cccc(C)c32)c1,-,-,-,-,-,.
CCOC(=O)c1c(NC(=O)c2ccn(CC)n2)sc2c1CCC2,-,-,-,-,-,.
CC(=O)c1cc(CN2CCC(N3CCC(C(=O)N4CCCC4)CC3)CC2)cs1,-,-,-,-,-,.
CCN(CC)c1ccc2nc3ccc(N)cc3[n+](-c3ccccc3)c2c1,-,-,-,59,45,96
Cc1ccc(-n2nnnc2CCl)cc1,.,-,-,-,.,.
CCOC(=O)Cn1cc(/C=C/[N+](=O)[O-])c2ccccc21,-,-,-,-,-,.
CCn1c(SCC(=O)NNC(=O)c2ccc(C)cc2)nnc1-c1ccncc1,-,-,-,-,-,.
CCOc1cc(/C=C2/C(=O)ON=C2C)cc(Br)c1O,-,-,-,57,41,56
O=C(CCC(=O)OCC(=O)c1ccc(Cl)cc1Cl)Nc1cccc2cccnc12,-,-,-,62,64,92
CN1/C(=C\C=C2/SC(=S)N(CC(=O)O)C2=O)C(C)(C)c2ccccc21,-,45,-,59,51,93
CCCOc1ccc(/C=C/C(=O)NCc2ccccc2)cc1,-,-,-,-,-,.
Cc1ccc2nsnc2c1NC(=O)CCl,-,-,-,-,-,.
CCOc1ccc(CCNC(=O)c2cccnc2N2CCCC2)cc1OCC,-,-,-,-,58,52
CC1(C(=O)Nc2ccc3c(c2)OCCO3)CCN1Cc1ccc2ccccc2c1 (stereo not drawn),.,-,-,.,.,.
Cn1cc(/C=N/n2cnc3scc(-c4ccccc4)c3c2=O)c2ccccc21,-,-,-,-,-,.
SMILES,APJ ag,CXCR6 inh,EBI2 block,CCR6 antagonist,APJ antagonist,APJ antag conf
COC(=O)C1NN=C(C(=O)c2ccccc2)C1c1ccccc1 (stereo not drawn),-,-,-,-,-,.
CC(=O)c1sc(NS(=O)(=O)c2ccc(C)cc2)nc1C,-,-,-,-,53,-
CCOC(=O)C1=NNC(C(=O)c2ccc(Cl)cc2)C1c1ccccc1 (stereo not drawn),-,-,-,-,49,75
OCCN1C[C@H](O)[C@@H](O)[C@H](O)[C@H]1CO,-,.,.,.,43,65
COc1ccc(CCn2c(=N)c(C(=O)NC3CCCC3)cc3c(=O)n4cccc(C)c4nc32)cc1,-,-,-,-,46,-
COc1cc(/C=C2\C(=O)ON=C2c2ccccc2)cc(Cl)c1O,-,-,-,-,46,66
O=C(c1nnsc1S(=O)(=O)c1ccc(Cl)cc1)N1CCOCC1,-,-,-,-,-,.
CCC(=O)Nc1ccc(S(=O)(=O)N2CCCCC2)cc1OC,-,-,-,-,41,-
O=C1C2C3C=CC(C3)C2C(=O)N1/N=C/c1cc(Br)cc([N+](=O)[O-])c1O (stereo not drawn),-,-,-,54,42,52
S=C(NN=Cc1ccccn1)N(Cc1ccccn1)Cc1ccccn1,.,-,-,-,.,.
O=C(CN1CCN(c2nc(-c3ccccc3)cs2)CC1)NNC(=O)c1ccc(Br)cc1,-,-,-,-,-,.
Cc1ccc(C(=O)CNc2ccc(C)c(Cl)c2)cc1,-,-,-,60,64,93
c1cncc(-c2nc(-c3ccco3)cs2)c1,-,-,-,-,47,-
Nc1ccc(S(=O)(=O)c2ccc(NC(=O)c3cccnc3)cc2)cc1,.,-,-,-,.,.
CCC(C)(C)C1CCc2[nH]nc(C(=O)NCCN3CCOCC3)c2C1 (stereo not drawn),-,-,-,-,-,.
C=CCN1C(=O)/C(=C\C=C2\N(C)c3ccccc3C2(C)C)SC1=S,-,-,-,71,57,82
CCN(Cc1ccccc1)c1ccc(N=Nc2nn(C)c(C)c2[N+](=O)[O-])cc1,-,49,-,64,44,113
Cc1ccc2nsnc2c1NC(=O)Cc1ccc(Cl)cc1,-,-,-,-,45,-
O=C1/C(=C\c2cccc(O)c2O)SC(=S)N1Cc1ccccc1,-,-,-,-,42,68
CC(C)C1CC(CCN)(c2ccccc2)CCO1 (stereo not drawn),-,-,-,-,-,.
COc1ccc(NS(=O)(=O)c2ccc3ccccc3c2)c2ncccc12,-,-,-,-,66,52
COc1cc(/C=C2/SC(=S)N(c3c(C)n(C)n(-c4ccccc4)c3=O)C2=O)ccc1O,-,51,-,51,53,92
COC(=O)c1ccc(CCc2cc(O)ccc2O)cc1,.,-,-,-,.,.
C/C(=N\NC(=O)C(c1ccccc1)c1ccccc1)c1ccc(O)cc1,-,-,-,-,-,.
O=C(NNC(=O)c1ccccc1OCc1ccccc1)c1ccccc1O,-,-,-,-,-,.
SMILES,APJ ag,CXCR6 inh,EBI2 block,CCR6 antagonist,APJ antagonist,APJ antag conf
CCOC(=O)/C(C#N)=N/Nc1c(C)n(C)n(-c2ccccc2)c1=O,-,-,-,-,-,.
C/C=C/c1ccc(OCCCCN(C)Cc2ccccc2)c(OC)c1,-,-,-,-,51,-
Cc1cc2ccccn2c1C(=O)c1nc(N2CCOCC2)ncc1Cl,-,-,-,-,-,.
O=C(CN1CCN(c2ncc(C(F)(F)F)cc2Cl)CC1)N1CCN(c2ncc(C(F)(F)F)cc2Cl)CC1,-,-,-,-,-,.
O=C(C=Cc1ccccn1)c1ccccc1,.,-,-,-,.,.
CCCN(CCC)c1nc(-c2ccccn2)nc2ccccc12,-,-,-,-,41,80
Cc1ccc(C)c(-c2cc(C(=O)NNC(=S)NCC(C)C)c3ccccc3n2)c1,-,-,-,-,45,-
CC(=O)c1cccc(Nc2nc(-c3cccc([N+](=O)[O-])c3)cs2)c1,-,-,-,-,52,-
